Measurements as given in ChEMBL document CHEMBL3352165 (Eur J Med Chem, 2014).
Calls of active or inactive are those of the source. No cut-off for these calls is given here.

Tests used:
[1] = target: Platelet-derived growth factor receptor beta (Homo sapiens, UniProt P09619); conditions: U-87MG ATCC, 0.001 to 1 uM
[2] = target: T1, Receptor tyrosine-protein kinase erbB-2 (Homo sapiens, UniProt P04626); assay: Inhibition of HER2 (unknown origin) assessed as reduction in autophosphorylation by ELISA method
T1 sequence (P04626 whole entry): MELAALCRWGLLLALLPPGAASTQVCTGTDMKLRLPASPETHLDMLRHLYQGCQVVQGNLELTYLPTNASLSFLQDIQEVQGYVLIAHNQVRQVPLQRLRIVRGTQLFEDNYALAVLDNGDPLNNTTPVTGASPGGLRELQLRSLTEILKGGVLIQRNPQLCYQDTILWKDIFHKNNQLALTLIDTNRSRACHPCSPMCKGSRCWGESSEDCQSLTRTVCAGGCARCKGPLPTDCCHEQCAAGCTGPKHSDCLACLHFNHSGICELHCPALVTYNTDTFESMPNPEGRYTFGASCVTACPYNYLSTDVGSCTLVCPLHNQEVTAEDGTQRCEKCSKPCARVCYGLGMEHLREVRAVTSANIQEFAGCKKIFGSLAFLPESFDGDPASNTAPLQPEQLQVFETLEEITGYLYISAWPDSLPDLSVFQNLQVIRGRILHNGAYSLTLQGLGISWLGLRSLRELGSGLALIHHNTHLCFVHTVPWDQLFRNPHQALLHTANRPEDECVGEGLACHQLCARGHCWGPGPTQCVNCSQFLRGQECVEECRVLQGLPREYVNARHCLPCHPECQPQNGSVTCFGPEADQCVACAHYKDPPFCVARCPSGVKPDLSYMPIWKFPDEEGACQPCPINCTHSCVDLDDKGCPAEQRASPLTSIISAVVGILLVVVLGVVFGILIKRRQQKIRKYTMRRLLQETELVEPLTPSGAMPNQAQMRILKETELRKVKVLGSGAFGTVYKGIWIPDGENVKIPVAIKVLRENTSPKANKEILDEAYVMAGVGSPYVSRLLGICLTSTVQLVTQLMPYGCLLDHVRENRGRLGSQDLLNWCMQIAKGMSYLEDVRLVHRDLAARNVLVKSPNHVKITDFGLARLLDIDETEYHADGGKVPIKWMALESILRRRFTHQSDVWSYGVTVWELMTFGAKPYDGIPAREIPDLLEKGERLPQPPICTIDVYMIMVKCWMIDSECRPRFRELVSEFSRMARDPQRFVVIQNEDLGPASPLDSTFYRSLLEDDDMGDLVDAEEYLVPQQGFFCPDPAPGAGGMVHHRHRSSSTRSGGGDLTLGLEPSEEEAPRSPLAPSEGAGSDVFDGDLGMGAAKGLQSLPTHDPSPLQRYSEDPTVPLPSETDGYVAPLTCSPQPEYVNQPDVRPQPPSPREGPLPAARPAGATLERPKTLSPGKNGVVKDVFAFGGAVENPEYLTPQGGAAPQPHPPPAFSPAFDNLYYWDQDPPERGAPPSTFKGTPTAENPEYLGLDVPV
Procedure, shortened: (§1)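 Phosphotyrosine ELISA with purified kinase (20 ng) and 5 µM ATP in buffer (50 mM HEPES pH 7.4, 20 mM MgCl2, 0.1 mM MnCl2, 0.2 mM Na3VO4, 1 mM DTT), 1 h at 37 °C, DMSO ≤1%. Detection by PY99 antibody, then HRP anti-mouse IgG with o-phenylenediamine, A490. IC50 by Logit from at least three independent tests.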

MCF7 = assay: Cytotoxicity against human MCF7 cells assessed as inhibition of cell growth after 72 hrs by sulforhodamine B assay; type: functional, cell-based; conditions: MCF7, 72 h
Procedure, shortened: (§2)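 Cells grown in RPMI-1640 with 5% FBS and plated at 5.0×10^4/ml. Next day exposed to 0.5–5000 ng/ml for 3 days. Survival read by sulforhodamine B staining. IC50 taken from growth curves; mean of at least three determinations.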

BT-474 [3] = assay: Induction of cell cycle arrest in human BT474 cells assessed as accumulation at S phase at 0.01 uM incubated for 12 hrs by propidium iodide staining based flow cytometry (reference value: 19%); type: functional
BT-474 [4] = assay: Induction of cell cycle arrest in human BT474 cells assessed as accumulation at G1 phase at 1 uM incubated for 12 hrs by propidium iodide staining based flow cytometry (reference value: 67%); type: functional
[5] = target: Vascular endothelial growth factor receptor 2 (Homo sapiens, UniProt P35968); assay: Inhibition of KDR (unknown origin) by ELISA method
Chain of Vascular endothelial growth factor receptor 2 (P35968 whole entry): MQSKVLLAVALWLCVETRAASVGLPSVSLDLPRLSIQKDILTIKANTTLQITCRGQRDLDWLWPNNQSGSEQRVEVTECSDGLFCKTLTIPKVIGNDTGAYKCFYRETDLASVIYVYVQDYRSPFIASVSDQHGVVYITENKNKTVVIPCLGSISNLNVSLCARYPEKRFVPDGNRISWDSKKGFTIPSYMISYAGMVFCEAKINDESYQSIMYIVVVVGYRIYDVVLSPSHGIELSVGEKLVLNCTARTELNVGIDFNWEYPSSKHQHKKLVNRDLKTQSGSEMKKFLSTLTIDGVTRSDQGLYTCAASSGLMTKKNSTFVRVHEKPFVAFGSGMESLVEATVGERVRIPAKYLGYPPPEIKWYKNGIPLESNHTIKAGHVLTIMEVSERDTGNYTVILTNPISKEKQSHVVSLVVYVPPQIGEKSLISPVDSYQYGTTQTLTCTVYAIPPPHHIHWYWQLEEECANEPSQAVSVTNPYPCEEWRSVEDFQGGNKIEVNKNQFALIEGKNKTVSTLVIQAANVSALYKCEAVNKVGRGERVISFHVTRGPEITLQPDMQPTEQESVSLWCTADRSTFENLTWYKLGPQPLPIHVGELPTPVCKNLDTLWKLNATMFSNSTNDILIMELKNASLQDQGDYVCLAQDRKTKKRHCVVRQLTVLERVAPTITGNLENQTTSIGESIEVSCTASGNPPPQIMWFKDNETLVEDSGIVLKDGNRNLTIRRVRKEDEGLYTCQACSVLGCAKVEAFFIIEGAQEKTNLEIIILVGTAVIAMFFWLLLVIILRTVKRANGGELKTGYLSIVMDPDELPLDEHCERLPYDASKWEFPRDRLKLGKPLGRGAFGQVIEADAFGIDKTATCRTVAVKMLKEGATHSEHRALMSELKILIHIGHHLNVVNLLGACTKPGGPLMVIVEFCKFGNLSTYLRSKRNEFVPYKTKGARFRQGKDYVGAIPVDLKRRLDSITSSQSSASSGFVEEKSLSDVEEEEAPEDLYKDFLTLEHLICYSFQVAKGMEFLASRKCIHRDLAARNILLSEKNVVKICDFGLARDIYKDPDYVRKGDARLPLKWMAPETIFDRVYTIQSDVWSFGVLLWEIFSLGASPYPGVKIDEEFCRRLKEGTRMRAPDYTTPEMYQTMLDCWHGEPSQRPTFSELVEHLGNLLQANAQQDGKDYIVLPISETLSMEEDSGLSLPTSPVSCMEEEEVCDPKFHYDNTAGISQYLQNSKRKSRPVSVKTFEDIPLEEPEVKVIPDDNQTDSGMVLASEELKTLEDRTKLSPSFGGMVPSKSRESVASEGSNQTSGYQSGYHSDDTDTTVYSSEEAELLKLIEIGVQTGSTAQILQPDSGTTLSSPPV
Procedure, shortened: as §1

MDA-MB-231 = assay: cells; conditions: Homo sapiens, MDA-MB-231, 72 h
[6] = target: Mast/stem cell growth factor receptor Kit (Homo sapiens, UniProt P10721); assay: Inhibition of c-KIT (unknown origin) by ELISA method
Procedure, shortened: as §1

BT-474 [7] = assay: Induction of cell cycle arrest in human BT474 cells assessed as accumulation at G1 phase at 0.001 uM incubated for 12 hrs by propidium iodide staining based flow cytometry (reference value: 67%); type: functional
[8] = target: T2, Epidermal growth factor receptor (Homo sapiens, UniProt P00533); conditions: A-431, 0.001 to 10 uM
T2 sequence (P00533 whole entry): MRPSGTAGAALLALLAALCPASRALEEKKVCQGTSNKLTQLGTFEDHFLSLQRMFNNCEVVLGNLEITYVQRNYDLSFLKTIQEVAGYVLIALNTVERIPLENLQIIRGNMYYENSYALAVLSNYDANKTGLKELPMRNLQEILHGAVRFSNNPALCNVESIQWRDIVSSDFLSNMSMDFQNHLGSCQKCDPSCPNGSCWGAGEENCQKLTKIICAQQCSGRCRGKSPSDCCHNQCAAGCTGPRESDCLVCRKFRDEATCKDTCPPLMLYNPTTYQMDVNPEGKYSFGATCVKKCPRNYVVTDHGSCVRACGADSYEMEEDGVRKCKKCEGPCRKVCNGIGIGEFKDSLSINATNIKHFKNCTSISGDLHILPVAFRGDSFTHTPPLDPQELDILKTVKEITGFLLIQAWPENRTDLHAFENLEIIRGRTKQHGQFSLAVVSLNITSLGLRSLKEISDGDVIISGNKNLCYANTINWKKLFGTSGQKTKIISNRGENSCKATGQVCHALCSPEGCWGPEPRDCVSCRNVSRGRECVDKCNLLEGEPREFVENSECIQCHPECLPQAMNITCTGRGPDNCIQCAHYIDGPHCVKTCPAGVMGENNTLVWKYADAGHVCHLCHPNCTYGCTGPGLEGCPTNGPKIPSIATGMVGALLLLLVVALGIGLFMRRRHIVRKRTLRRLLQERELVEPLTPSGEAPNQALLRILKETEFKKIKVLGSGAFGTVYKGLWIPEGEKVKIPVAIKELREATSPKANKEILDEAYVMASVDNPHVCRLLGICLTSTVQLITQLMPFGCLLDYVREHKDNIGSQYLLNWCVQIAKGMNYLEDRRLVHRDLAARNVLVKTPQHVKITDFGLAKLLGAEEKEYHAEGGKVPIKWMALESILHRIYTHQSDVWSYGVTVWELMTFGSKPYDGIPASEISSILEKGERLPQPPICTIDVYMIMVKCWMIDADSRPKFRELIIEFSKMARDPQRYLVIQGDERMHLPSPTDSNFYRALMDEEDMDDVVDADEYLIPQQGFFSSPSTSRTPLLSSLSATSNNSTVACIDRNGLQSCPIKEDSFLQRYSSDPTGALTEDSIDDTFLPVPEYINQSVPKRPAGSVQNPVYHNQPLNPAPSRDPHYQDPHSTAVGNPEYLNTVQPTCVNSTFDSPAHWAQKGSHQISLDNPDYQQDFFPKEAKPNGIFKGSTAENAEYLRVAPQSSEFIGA

BT-474 [9] = assay: Induction of cell cycle arrest in human BT474 cells assessed as accumulation at G2/M phase at 10 uM incubated for 12 hrs by propidium iodide staining based flow cytometry (reference value: 14%); type: functional
BT-474 [10] = assay: Induction of cell cycle arrest in human BT474 cells assessed as accumulation at S phase at 1 uM incubated for 12 hrs by propidium iodide staining based flow cytometry (reference value: 19%); type: functional
[11] = Tmax in Beagle dog at 240 mg/kg, po administered as single dose measured after 0.25 to 24 hrs post dose by LC/MS/MS method; type: ADME, organism-based, Canis lupus familiaris; parameters: dose 240 mg/kg, route oral; conditions: in vivo
Procedure, shortened: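 Beagle dogs (n = 6), single oral gavage dose of 240 mg/kg. Plasma levels measured by validated LC/MS/MS. Tmax read directly from the concentration-time data.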

[12] = target: T1, Receptor tyrosine-protein kinase erbB-2; conditions: BT-474, 0.001 to 1 uM
[13] = Cytotoxicity against human SKBR3 cells assessed as inhibition of cell growth after 72 hrs by sulforhodamine B assay; type: functional, cell-based; conditions: SK-BR-3, 72 h
Procedure, shortened: as §2

[14] = target: T2, Epidermal growth factor receptor; conditions: A-431, 0.001 to 1 uM
BT-474 [15] = assay: Cytotoxicity against human BT474 cells assessed as inhibition of cell growth after 72 hrs by sulforhodamine B assay; type: functional, cell-based; conditions: BT-474, 72 h
Procedure, shortened: as §2

MDA-MB-453 = assay: cells; conditions: Homo sapiens, MDA-MB-453, 72 h
[16] = Tmax in Beagle dog at 240 mg/kg, po dosed for 14 days by LC/MS/MS method; type: ADME, organism-based, Canis lupus familiaris; parameters: dose 240 mg/kg, route oral; conditions: in vivo
Procedure, shortened: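 Beagle dogs (n = 6) given 240 mg/kg daily by oral gavage for 14 consecutive days. On days 1 and 14, blood taken predose and at 0.25–24 h post-dose. Plasma held at -20 °C, then quantified by validated LC/MS/MS. Tmax taken directly from the plasma concentration-time data.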

BT-474 [17] = assay: Induction of cell cycle arrest in human BT474 cells assessed as accumulation at G2/M phase at 0.01 uM incubated for 12 hrs by propidium iodide staining based flow cytometry (reference value: 14%); type: functional
[18] = AUC (0 to 24 hrs) in Beagle dog at 240 mg/kg, po administered as single dose measured after 0.25 to 24 hrs post dose by LC/MS/MS method; type: ADME, organism-based, Canis lupus familiaris; parameters: time < 24 hr, dose 240 mg/kg, route oral; conditions: plasma
Procedure, shortened: (§3)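 Single oral gavage of 240 mg/kg to beagle dogs (n = 6). Blood sampled at 0.25–24 h, kept on ice, centrifuged within 1 h (1000 × g, 4 °C, 15 min), plasma stored at −20 °C. Drug quantified by validated LC/MS/MS. AUC0–24 from non-compartmental analysis; Cmax and MRT taken directly from concentration–time data.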

BT-474 [19] = assay: Induction of cell cycle arrest in human BT474 cells assessed as accumulation at G2/M phase at 0.1 uM incubated for 12 hrs by propidium iodide staining based flow cytometry (reference value: 14%); type: functional
NCI-H460 = assay: cells; conditions: Homo sapiens, NCI-H460, 72 h
[20] = Elimination half life in Beagle dog at 240 mg/kg, po dosed for 14 days by LC/MS/MS method; type: ADME, organism-based, Canis lupus familiaris; parameters: dose 240 mg/kg, route oral; conditions: in vivo, read-out: beta t1/2 (converted)
Procedure, shortened: (§4)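 Beagle dogs (n = 6) dosed by oral gavage at 240 mg/kg daily for 14 consecutive days. Blood taken predose and at 0.25–24 h on days 1 and 14, plasma stored at −20 °C, analysed by validated LC/MS/MS. Half-life and AUC by model-independent methods; Cmax and MRT read from concentration–time data.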

A-431 = assay: Cytotoxicity against human A431 cells assessed as inhibition of cell growth after 72 hrs by sulforhodamine B assay; type: functional, cell-based; conditions: A-431, 72 h
Procedure, shortened: as §2

BT-474 [21] = assay: Induction of cell cycle arrest in human BT474 cells assessed as accumulation at S phase at 0.1 uM incubated for 12 hrs by propidium iodide staining based flow cytometry (reference value: 19%); type: functional
[22] = Mean residence time in Beagle dog at 240 mg/kg, po administered as single dose measured after 0.25 to 24 hrs post dose by LC/MS/MS method; type: ADME, organism-based, Canis lupus familiaris; parameters: dose 240 mg/kg, route oral; conditions: in vivo
Procedure, shortened: as §3

BT-474 [23] = assay: Induction of apoptosis in human BT474 cells at 0.1 uM incubated for 12 hrs by propidium iodide staining based flow cytometry (reference value: 1%); type: functional
[24] = AUC (0 to 24 hrs) in Beagle dog at 240 mg/kg, po dosed for 14 days by LC/MS/MS method; type: ADME, organism-based, Canis lupus familiaris; parameters: time < 24 hr, dose 240 mg/kg, route oral; conditions: plasma
Procedure, shortened: as §4

Chain of Platelet-derived growth factor receptor beta (P09619 whole entry): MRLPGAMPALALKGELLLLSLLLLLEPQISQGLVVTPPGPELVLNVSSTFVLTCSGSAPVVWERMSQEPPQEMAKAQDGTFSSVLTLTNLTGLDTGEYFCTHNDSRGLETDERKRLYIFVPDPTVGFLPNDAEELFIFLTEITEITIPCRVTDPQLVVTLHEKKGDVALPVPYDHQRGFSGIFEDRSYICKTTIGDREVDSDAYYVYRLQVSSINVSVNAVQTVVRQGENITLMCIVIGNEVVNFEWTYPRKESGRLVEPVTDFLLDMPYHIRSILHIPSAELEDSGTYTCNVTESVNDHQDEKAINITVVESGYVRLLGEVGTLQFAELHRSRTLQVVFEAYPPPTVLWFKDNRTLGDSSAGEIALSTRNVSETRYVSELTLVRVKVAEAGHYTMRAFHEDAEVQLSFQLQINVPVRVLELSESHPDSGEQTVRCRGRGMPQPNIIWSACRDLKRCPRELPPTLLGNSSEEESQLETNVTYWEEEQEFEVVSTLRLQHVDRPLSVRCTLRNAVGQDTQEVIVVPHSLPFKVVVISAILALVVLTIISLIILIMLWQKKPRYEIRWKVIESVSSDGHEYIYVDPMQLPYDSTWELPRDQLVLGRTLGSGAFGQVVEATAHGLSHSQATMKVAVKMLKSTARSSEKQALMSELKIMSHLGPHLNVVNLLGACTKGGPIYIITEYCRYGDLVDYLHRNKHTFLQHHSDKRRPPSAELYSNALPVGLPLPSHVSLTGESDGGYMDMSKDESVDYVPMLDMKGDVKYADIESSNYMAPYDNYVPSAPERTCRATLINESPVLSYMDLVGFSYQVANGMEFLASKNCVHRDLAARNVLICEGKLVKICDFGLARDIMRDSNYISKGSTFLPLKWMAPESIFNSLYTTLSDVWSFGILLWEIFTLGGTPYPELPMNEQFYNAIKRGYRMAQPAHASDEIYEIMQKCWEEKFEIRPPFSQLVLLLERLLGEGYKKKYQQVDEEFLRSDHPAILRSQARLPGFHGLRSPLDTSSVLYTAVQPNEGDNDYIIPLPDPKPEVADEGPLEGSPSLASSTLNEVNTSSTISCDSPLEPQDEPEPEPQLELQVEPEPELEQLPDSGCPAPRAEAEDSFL

CN(C)[C@H](CS(C)(=O)=O)c1ccc(-c2ccc3ncnc(Nc4ccc(OCc5cccc(F)c5)c(Cl)c4)c3c2)o1
inhibition [1]: inactive
IC50 [2]: 0.5 nM
IC50 (MCF7): 5670 nM
Activity (BT-474 [3]): 9%
Activity (BT-474 [4]): 82%
IC50 [5]: > 200000 nM
IC50 (MDA-MB-231): 95300 nM
IC50 [6]: > 200000 nM
Activity (BT-474 [7]): 70%
inhibition [8]: Dose-dependent effect
Activity (BT-474 [9]): 12%
Activity (BT-474 [10]): 6%
Tmax [11]: 4 h
inhibition [12]: Dose-dependent effect
IC50 [13]: 18.4 nM
inhibition [14]: Dose-dependent effect
IC50 (BT-474 [15]): 28.8 nM
IC50 (MDA-MB-453): 260 nM
Tmax [16]: 4.5 h
Activity (BT-474 [17]): 14%
AUC(0-t) at 24 h [18]: 29800 ng·h/mL
Activity (BT-474 [19]): 11%
IC50 (NCI-H460): > 100000 nM
half-life [20]: 4.8 h
IC50 (A-431): 634 nM
Activity (BT-474 [21]): 5%
MRT [22]: 6.1 h
Activity (BT-474 [23]): 4%
AUC at 24 h [24]: 29800 ng·h/mL
